ChEMBL document CHEMBL2384952, “Synthesis, antifungal and cytotoxic activities of 2-aryl-3-((piperidin-1-yl)ethyl)thiazolidinones” (Eur J Med Chem, 2013)
Converted amounts (≈) assume the structure as drawn.

Legend:
Vero [1] = test: Cytotoxicity against African green monkey Vero cells at 12.3 ug/mL by neutral red dye uptake assay relative to control; type: cell-based; details: chlorocebus sabaeus
Summary of the method: (§1)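 Vero cells (over 99% viable by trypan blue exclusion) were exposed to serial compound dilutions in E-MEM, with fresh E-MEM as negative control, for 72 h at 37 °C, 5% CO2. Cells were then given 3.3 mg/L neutral red for 2 h, and the dye was extracted with 50% ethanol/1% acetic acid. A540 was read, and viability was calculated as treated/control absorbance × 100.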

Vero [2] = test: Cytotoxicity against African green monkey Vero cells at 25 ug/mL by neutral red dye uptake assay relative to control; type: cell-based; details: chlorocebus sabaeus; summary of the method: as §1
Vero [3] = test: Cytotoxicity against African green monkey Vero cells at 49 ug/mL by neutral red dye uptake assay relative to control; type: cell-based; details: chlorocebus sabaeus; summary of the method: as §1
Vero [4] = test: Cytotoxicity against African green monkey Vero cells at 98 ug/mL by neutral red dye uptake assay relative to control; type: cell-based; details: chlorocebus sabaeus; summary of the method: as §1
Vero [5] = test: Cytotoxicity against African green monkey Vero cells at 197 ug/mL by neutral red dye uptake assay relative to control; type: cell-based; details: chlorocebus sabaeus; summary of the method: as §1
Vero [6] = test: Cytotoxicity against African green monkey Vero cells at 394 ug/mL by neutral red dye uptake assay relative to control; type: cell-based; details: chlorocebus sabaeus; summary of the method: as §1
Vero [7] = test: Cytotoxicity against African green monkey Vero cells at 787 ug/mL by neutral red dye uptake assay relative to control; type: cell-based; details: chlorocebus sabaeus; summary of the method: as §1
Vero [8] = test: Cytotoxicity against African green monkey Vero cells at 1575 ug/mL by neutral red dye uptake assay relative to control; type: cell-based; details: chlorocebus sabaeus; summary of the method: as §1
Vero [9] = test: Cytotoxicity against African green monkey Vero cells at 3150 ug/mL by neutral red dye uptake assay relative to control; type: cell-based; details: chlorocebus sabaeus; summary of the method: as §1
Candida parapsilosis = test: Antifungal activity against Candida parapsilosis after 48 hrs by CLSI M27A3 broth microdilution method; type: functional; details: Lodderomyces parapsilosis
Summary of the method: (§2)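 Yeasts were kept on Sabouraud dextrose agar and subcultured at 35 °C for at least 2 days. They were suspended in saline to McFarland 0.5 and diluted in RPMI. Ten successive dilutions were made from a 1.6 mg/mL DMSO stock per CLSI broth microdilution, then incubated at 37 °C for 48 h. Growth was read visually against a growth-control well, and MIC is the lowest concentration inhibiting growth.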

Geotrichum = test: Antifungal activity against Geotrichum species after 48 hrs by CLSI M27A3 broth microdilution method; type: functional; summary of the method: as §2
Papiliotrema laurentii = test: Antifungal activity against Cryptococcus laurentii after 48 hrs by CLSI M27A3 broth microdilution method; type: functional; summary of the method: as §2
Rhodotorula = test: Antifungal activity against Rhodotorula species after 48 hrs by CLSI M27A3 broth microdilution method; type: functional; summary of the method: as §2
Candida albicans = test: Antifungal activity against Candida albicans after 48 hrs by CLSI M27A3 broth microdilution method; type: functional; summary of the method: as §2
Trichosporon asahii = test: Antifungal activity against Trichosporon asahii after 48 hrs by CLSI M27A3 broth microdilution method; type: functional; summary of the method: as §2
[10] = system: Meyerozyma guilliermondii; test: Antifungal activity against Candida guilliermondii after 48 hrs by CLSI M27A3 broth microdilution method; type: functional; summary of the method: as §2

| SMILES | Cell viability (Vero [1]) [%] | Cell viability (Vero [2]) [%] | Cell viability (Vero [3]) [%] | Cell viability (Vero [4]) [%] | Cell viability (Vero [5]) [%] | Cell viability (Vero [6]) [%] | MFC (Candida parapsilosis) [µg/mL] | MIC (Candida parapsilosis) [µg/mL] | MFC (Geotrichum) [µg/mL] | MIC (Geotrichum) [µg/mL] | MFC (Papiliotrema laurentii) [µg/mL] | MIC (Papiliotrema laurentii) [µg/mL] | MFC (Rhodotorula) [µg/mL] | MIC (Rhodotorula) [µg/mL] | MFC (Candida albicans) [µg/mL] | MIC (Candida albicans) [µg/mL] | MFC (Trichosporon asahii) [µg/mL] | MIC (Trichosporon asahii) [µg/mL] | MFC [10] [µg/mL] | MIC [10] [µg/mL] | further results |
| --- | --- | --- | --- | --- | --- | --- | --- | --- | --- | --- | --- | --- | --- | --- | --- | --- | --- | --- | --- | --- | --- |
| O=C1CSC(c2ccccc2[N+](=O)[O-])N1CCN1CCCCC1 (configuration not stated) | 100 | 100 | 100 | 100 | 100 | 100 | 50 (≈ 149 µM) | 50 (≈ 149 µM) | 25 (≈ 74.5 µM) | 25 (≈ 74.5 µM) | 100 (≈ 298 µM) | 100 (≈ 298 µM) | 25 (≈ 74.5 µM) | 25 (≈ 74.5 µM) | 55 (≈ 164 µM) | 55 (≈ 164 µM) | 100 (≈ 298 µM) | 100 (≈ 298 µM) | 25 (≈ 74.5 µM) | 25 (≈ 74.5 µM) | Cell viability (Vero [7]): 100%; Cell viability (Vero [8]): 24%; Cell viability (Vero [9]): 30% |
| O=C1CSC(c2cccc(O)c2)N1CCN1CCCCC1 (configuration not stated) | 100 | 100 | 100 | 100 | 100 | 100 | 67 (≈ 219 µM) | 67 (≈ 219 µM) | > 400 | > 400 | 100 (≈ 326 µM) | 100 (≈ 326 µM) | 33.5 (≈ 109 µM) | 33.5 (≈ 109 µM) | 81 (≈ 264 µM) | 81 (≈ 264 µM) | > 400 | > 400 | 100 (≈ 326 µM) | 100 (≈ 326 µM) | Cell viability (Vero [7]): 60%; Cell viability (Vero [8]): 13%; Cell viability (Vero [9]): 11% |
| O=C1CSC(c2ccc(O)cc2)N1CCN1CCCCC1 (configuration not stated) | 100 | 100 | 96 | 94 | 87 | 76 | 100 (≈ 326 µM) | 100 (≈ 326 µM) | 50 (≈ 163 µM) | 50 (≈ 163 µM) | 100 (≈ 326 µM) | 100 (≈ 326 µM) | 25 (≈ 81.6 µM) | 25 (≈ 81.6 µM) | 100 (≈ 326 µM) | 100 (≈ 326 µM) | 50 (≈ 163 µM) | 50 (≈ 163 µM) | 100 (≈ 326 µM) | 100 (≈ 326 µM) | Cell viability (Vero [7]): 57%; Cell viability (Vero [8]): 12%; Cell viability (Vero [9]): 10% |
| COc1cccc(C2SCC(=O)N2CCN2CCCCC2)c1 (configuration not stated) | 100 | 97 | 90 | 84 | 66 | 57 | 100 (≈ 312 µM) | 100 (≈ 312 µM) | > 400 | > 400 | 100 (≈ 312 µM) | 100 (≈ 312 µM) | 33.5 (≈ 105 µM) | 33.5 (≈ 105 µM) | 100 (≈ 312 µM) | 100 (≈ 312 µM) | > 400 | > 400 | 100 (≈ 312 µM) | 100 (≈ 312 µM) | Cell viability (Vero [7]): 19%; Cell viability (Vero [8]): 11%; Cell viability (Vero [9]): 6% |
| Cc1ccc(C2SCC(=O)N2CCN2CCCCC2)cc1 (configuration not stated) | 100 | 100 | 100 | 100 | 85 | 51 | 100 (≈ 328 µM) | 100 (≈ 328 µM) | 100 (≈ 328 µM) | 100 (≈ 328 µM) | 66 (≈ 217 µM) | 66 (≈ 217 µM) | 37.5 (≈ 123 µM) | 37.5 (≈ 123 µM) | 62 (≈ 204 µM) | 62 (≈ 204 µM) | 50 (≈ 164 µM) | 50 (≈ 164 µM) | 100 (≈ 328 µM) | 100 (≈ 328 µM) | Cell viability (Vero [7]): 17%; Cell viability (Vero [8]): 13%; Cell viability (Vero [9]): 12% |
| O=C1CSC(c2c(Cl)cccc2Cl)N1CCN1CCCCC1 (configuration not stated) | 100 | 100 | 100 | 76 | 75 | 32 | 100 (≈ 278 µM) | 100 (≈ 278 µM) | 50 (≈ 139 µM) | 50 (≈ 139 µM) | 200 (≈ 557 µM) | 200 (≈ 557 µM) | 30 (≈ 83.5 µM) | 30 (≈ 83.5 µM) | 75 (≈ 209 µM) | 75 (≈ 209 µM) | 50 (≈ 139 µM) | 50 (≈ 139 µM) | 200 (≈ 557 µM) | 200 (≈ 557 µM) | Cell viability (Vero [7]): 11%; Cell viability (Vero [8]): 10%; Cell viability (Vero [9]): 7% |
| OC(Cn1cncn1)(Cn1cncn1)c1ccc(F)cc1F [FLUCONAZOLE] |  |  |  |  |  |  | 1 (≈ 3.27 µM) | 1 (≈ 3.27 µM) | 8 (≈ 26.1 µM) | 8 (≈ 26.1 µM) | 1 (≈ 3.27 µM) | 1 (≈ 3.27 µM) | 26.5 (≈ 86.5 µM) | 26.5 (≈ 86.5 µM) | 1 (≈ 3.27 µM) | 1 (≈ 3.27 µM) | 1 (≈ 3.27 µM) | 1 (≈ 3.27 µM) | 16 (≈ 52.2 µM) | 16 (≈ 52.2 µM) |  |
